Laboratory results as given in ChEMBL document CHEMBL4610026, “Design, synthesis and evaluation of protein disulfide isomerase inhibitors with nitric oxide releasing activity” (Bioorg Med Chem Lett, 2020).
Activity calls are given as the source filed them. The rule behind the calls is not given here.

Assays:
[1] = target: T1, Protein disulfide-isomerase (Bos taurus) (UniProt P05307); test: Inhibition of bovine liver PDI at 50 uM preincubated for 30 mins followed by insulin addition for 1 hr by insulin-aggregation assay relative to control
T1 sequence (whole entry): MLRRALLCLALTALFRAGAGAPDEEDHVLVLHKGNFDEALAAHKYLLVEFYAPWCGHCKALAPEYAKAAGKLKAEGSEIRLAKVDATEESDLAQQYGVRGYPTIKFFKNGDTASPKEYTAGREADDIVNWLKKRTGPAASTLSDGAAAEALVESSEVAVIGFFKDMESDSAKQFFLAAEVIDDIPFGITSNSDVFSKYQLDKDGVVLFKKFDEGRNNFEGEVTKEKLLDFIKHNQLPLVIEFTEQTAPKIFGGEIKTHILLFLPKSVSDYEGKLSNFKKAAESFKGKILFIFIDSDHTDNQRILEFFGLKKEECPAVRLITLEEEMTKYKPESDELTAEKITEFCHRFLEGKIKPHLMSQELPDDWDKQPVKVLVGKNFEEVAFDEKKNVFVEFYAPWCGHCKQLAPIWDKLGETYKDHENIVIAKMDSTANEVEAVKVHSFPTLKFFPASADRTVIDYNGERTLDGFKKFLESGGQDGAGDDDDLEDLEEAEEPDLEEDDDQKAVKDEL

[2] = test system: HeLa; test: Antiproliferative activity against human HeLa cells assessed as cell growth inhibition at 600 uM by CCK-8 assay relative to control; type: functional; conditions: read-out: GI
[3] = test system: HeLa; test: Antiproliferative activity against human HeLa cells assessed as cell growth inhibition by CCK-8 assay; type: functional, cell-based
[4] = test system: SH-SY5Y; test: Antiproliferative activity against human SH-SY5Y cells assessed as cell growth inhibition by CCK-8 assay; type: functional, cell-based
[5] = test system: HEK-293T; test: Cytotoxicity against human HEK293T cells assessed as cell growth inhibition; type: cell-based
[6] = species on record: Homo sapiens; test: Nitrosylation activity at recombinant PDI (unknown origin) assessed as generation of s-nitrosylated PDI at 50 uM measured after 30 mins in presence of dithiothreitol by biotin switch assay based Western blot analysis
Procedure, shortened: (§1)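 Biotin-switch detection of S-nitrosylated PDI: 400 ng purified recombinant PDI exposed to NO donor (1, 50, 300 or 600 μM) for 30 min, or left untreated.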

[7] = test system: SH-SY5Y; test: Antiproliferative activity against human SH-SY5Y cells assessed as cell growth inhibition at 600 uM by CCK-8 assay relative to control; type: functional; conditions: read-out: GI
[8] = species on record: Homo sapiens; test: Nitrosylation activity at recombinant PDI (unknown origin) assessed as generation of S-nitrosylated PDI at 50 uM measured after 30 mins by biotin switch assay based Western blot analysis; procedure, shortened: as §1
[9] = test system: HeLa; test: Antiproliferative activity against human HeLa cells assessed as cell growth inhibition at 5 uM by CCK-8 assay; type: functional, cell-based
[10] = target: T1, Protein disulfide-isomerase (Bos taurus); conditions: 0.1 to 50 uM
[11] = test system: SH-SY5Y; test: Antiproliferative activity against human SH-SY5Y cells assessed as cell growth inhibition at 5 uM by CCK-8 assay; type: functional, cell-based
[12] = target: T1, Protein disulfide-isomerase (Bos taurus); test: Inhibition of bovine liver PDI preincubated for 30 mins followed by insulin addition for 1 hr by insulin-aggregation assay
[13] = species on record: Homo sapiens; test: Nitrosylation activity at recombinant PDI (unknown origin) assessed as generation of S-nitrosylated PDI at 600 uM measured after 30 mins in presence of dithiothreitol by biotin switch assay based Western blot analysis; procedure, shortened: as §1
[14] = species on record: Homo sapiens; test: Nitrosylation activity at recombinant PDI (unknown origin) assessed as generation of S-nitrosylated PDI at 600 uM measured after 30 mins by biotin-switch assay based Western blot analysis; procedure, shortened: as §1

SMILES | inhibition [1] | inhibition of growth at 600 µM [2] [%] | growth inhibition (GI) [3] | growth inhibition (GI) [4] | Activity [5] | Activity [6] | inhibition of growth at 600 µM [7] [%] | Activity [8] | growth inhibition (GI) [9] | inhibition [10] | growth inhibition (GI) [11] | inhibition [12] | Activity [13] | Activity [14]
N[C@@H](CCC(=O)N[C@@H](CSN=O)C(=O)NCC(=O)O)C(=O)O [S-NITROSOGLUTATHIONE] | inactive | 40 | Active | Active | Non-Toxic | inactive | 40 | Active |  |  |  |  |  | 
C#CCOC(=O)C1(C)c2[nH]c3ccccc3c2CCN1C(=O)CCl (stereo not given) |  |  |  |  |  |  |  |  | Active | Active | Active |  |  | 
C#CCOC(=O)C1(C)c2[nH]c3ccccc3c2CCN1C(=O)CN(N=O)c1ccccc1 (stereo not given) | 50% | 40 | Dose-dependent effect | Dose-dependent effect | Non-Toxic |  | 40 |  |  |  |  | Dose-dependent effect | inactive | Active
